Measured values pooled from the literature.
Compare with care: the assays were run in different laboratories.
Target: Mitogen-activated protein kinase kinase kinase 3 (MAP3K3, Homo sapiens, UniProt Q99759)
Residues used in one study (Q99759 1-626): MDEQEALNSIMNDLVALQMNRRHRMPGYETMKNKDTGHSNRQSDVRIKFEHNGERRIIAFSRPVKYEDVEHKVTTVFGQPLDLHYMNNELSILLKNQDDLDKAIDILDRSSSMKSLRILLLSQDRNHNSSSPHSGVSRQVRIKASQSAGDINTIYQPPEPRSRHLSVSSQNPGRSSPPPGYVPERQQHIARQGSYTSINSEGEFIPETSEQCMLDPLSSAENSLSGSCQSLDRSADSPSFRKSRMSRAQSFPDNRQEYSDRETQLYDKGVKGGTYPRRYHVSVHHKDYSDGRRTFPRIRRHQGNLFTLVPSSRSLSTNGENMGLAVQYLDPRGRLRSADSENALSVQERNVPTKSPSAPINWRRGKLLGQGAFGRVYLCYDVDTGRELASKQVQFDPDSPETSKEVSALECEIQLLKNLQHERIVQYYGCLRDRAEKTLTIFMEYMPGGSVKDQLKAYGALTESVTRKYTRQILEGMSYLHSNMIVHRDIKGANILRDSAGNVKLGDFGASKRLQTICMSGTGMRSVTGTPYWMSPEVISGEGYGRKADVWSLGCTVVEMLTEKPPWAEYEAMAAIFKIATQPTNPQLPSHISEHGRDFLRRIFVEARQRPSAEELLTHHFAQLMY

| SMILES | test | conditions | endpoint | result |
| --- | --- | --- | --- | --- |
| Nc1ncc(-c2nc(N3CCOCC3)nc(N3CCOCC3)n2)c(C(F)F)n1 | binding, competition with immobilised ligand | 10 µM | remaining binding | 72% |
| Cn1cncc1[C@@](O)(COc1ccc(C#N)cc1-c1ccc(OC(F)(F)F)cc1)c1ccc(C#N)cc1 | cell-free assay, competition with immobilised ligand | 1 µM | remaining binding | 81% |
| Cn1cc(-c2cccc(N3CCc4c(sc5c4CC(C)(C)C5)C3=O)c2CO)cc(Nc2ccncn2)c1=O | enzyme activity, inhibitor | 1 µM | inhibition | 3% |
| CC(C)(C)c1cc(C=C(C#N)C#N)cc(Br)c1O | enzyme activity, inhibitor | 0.5 µM | remaining activity | 118% |
| Cc1nn(C)cc1-c1nc2c(N3CCN(Cc4ccc(Cl)cc4)CC3)c(Cl)cnc2[nH]1 | binding, competition with immobilised ligand | 1 µM | remaining binding | 91% |
| COc1ncccc1-c1cnn2ccc(N3CCN(C(=O)OC(C)C)CC3)nc12 | binding, competition with immobilised ligand | 1 µM | remaining binding | 100% |
| O=c1[nH]c2ccccc2n1C1CCN(Cc2ccc(-c3[nH]c4cc5ncnc5cc4nc3-c3ccccc3)cc2)CC1 | cell-free assay | 0.5 µM | remaining signal | 101% |
| Cn1cc(-c2cc(F)cc(N3CCn4c(cc5c4CCCC5)C3=O)c2CO)cc(Nc2ccc(N3CCN(C4COC4)CC3)cn2)c1=O | enzyme activity, inhibitor | 0.1 µM | inhibition | 1% |
| COCc1c(-c2cc3cc(C)cc(OC)c3s2)c2c(N)ncnn2c1CN1CCNC(=O)C1 | cell-free assay, competition with immobilised ligand | 1 µM | inhibition | 95.3% |
